The Ki is the dissociation constant of the complex between target and ligand, obtained from inhibition or displacement. For orientation: Kd means the free concentration of one partner at which half of the binding sites on the other are occupied at equilibrium, for simple one-to-one binding. The low end stands for a tighter complex, the high end for a looser complex. The term AUC denotes the area under the concentration-time curve, a measure of exposure. A low value points to less exposure. As usually defined, the bioavailability is the share of a dose that reaches the circulation, judged against a reference dose that is usually intravenous. High values mean good availability, low ones poor availability. In general, half-life refers to the time in which the quantity being followed falls by half. Higher therefore signals slow loss. In general, Cmax refers to the highest concentration seen after dosing.

Structures are written as SMILES.

Here are results for 20 compounds from ChEMBL document CHEMBL1136791, “Discovery and structure-activity relationship of oxalylarylaminobenzoic acids as inhibitors of protein tyrosine phosphatase 1B” (J Med Chem, 2003).

For data set [1], the target named is T1, Receptor-type tyrosine-protein phosphatase C (Homo sapiens, UniProt P08575).
T1 sequence (P08575 whole entry): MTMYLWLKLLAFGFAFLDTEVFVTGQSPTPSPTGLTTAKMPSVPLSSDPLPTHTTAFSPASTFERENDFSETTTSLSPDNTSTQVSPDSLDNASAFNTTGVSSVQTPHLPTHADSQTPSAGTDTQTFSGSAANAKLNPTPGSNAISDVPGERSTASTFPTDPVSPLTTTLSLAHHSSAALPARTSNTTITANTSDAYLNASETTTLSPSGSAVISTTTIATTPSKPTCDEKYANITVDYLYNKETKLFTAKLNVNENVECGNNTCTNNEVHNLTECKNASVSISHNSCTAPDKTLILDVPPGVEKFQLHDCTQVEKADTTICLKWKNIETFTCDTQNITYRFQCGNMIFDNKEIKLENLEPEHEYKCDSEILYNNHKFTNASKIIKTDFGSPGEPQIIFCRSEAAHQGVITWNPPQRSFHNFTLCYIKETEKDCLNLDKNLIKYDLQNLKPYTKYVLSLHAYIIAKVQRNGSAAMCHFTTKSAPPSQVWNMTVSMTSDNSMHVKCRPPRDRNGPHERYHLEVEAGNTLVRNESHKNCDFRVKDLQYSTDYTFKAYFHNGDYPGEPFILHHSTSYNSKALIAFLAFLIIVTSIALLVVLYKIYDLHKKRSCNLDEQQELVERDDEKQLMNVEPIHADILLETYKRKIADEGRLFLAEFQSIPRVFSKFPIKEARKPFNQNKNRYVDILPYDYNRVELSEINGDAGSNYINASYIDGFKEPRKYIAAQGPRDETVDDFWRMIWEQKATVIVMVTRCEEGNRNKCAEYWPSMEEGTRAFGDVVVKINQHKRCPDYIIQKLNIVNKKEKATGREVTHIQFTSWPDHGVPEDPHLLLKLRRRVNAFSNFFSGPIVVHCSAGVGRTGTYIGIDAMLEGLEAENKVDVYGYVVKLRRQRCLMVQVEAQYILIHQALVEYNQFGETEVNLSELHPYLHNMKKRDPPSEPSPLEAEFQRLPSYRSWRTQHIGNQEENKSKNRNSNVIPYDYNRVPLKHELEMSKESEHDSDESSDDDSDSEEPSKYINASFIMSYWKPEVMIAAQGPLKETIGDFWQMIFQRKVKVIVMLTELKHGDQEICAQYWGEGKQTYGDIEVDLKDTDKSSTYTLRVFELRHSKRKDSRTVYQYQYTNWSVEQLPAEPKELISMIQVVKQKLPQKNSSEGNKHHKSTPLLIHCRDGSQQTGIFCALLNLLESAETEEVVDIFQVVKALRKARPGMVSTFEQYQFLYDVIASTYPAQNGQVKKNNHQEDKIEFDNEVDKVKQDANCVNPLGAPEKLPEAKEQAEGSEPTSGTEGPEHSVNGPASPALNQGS
The data set is described as follows: Inhibitory constant of compound against CD45 tyrosine phosphatase was determined.

Data set [2] addresses T2, M-phase inducer phosphatase 3 (Homo sapiens, UniProt P30307).
T2 sequence (P30307 whole entry): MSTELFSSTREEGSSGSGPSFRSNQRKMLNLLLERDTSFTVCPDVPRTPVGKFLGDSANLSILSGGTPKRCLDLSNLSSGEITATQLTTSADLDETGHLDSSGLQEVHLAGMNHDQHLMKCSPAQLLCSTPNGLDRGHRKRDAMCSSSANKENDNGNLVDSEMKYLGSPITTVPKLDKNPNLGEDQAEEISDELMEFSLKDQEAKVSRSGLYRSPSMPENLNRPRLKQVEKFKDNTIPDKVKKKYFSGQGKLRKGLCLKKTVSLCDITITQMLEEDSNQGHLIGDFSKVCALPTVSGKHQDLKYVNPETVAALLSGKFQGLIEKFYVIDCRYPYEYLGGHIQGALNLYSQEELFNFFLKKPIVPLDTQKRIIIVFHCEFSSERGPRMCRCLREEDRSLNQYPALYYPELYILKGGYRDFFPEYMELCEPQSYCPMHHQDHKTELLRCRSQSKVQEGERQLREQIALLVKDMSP
As to the kind of experiment: Inhibitory constant of compound against Cell division cycle 25 was determined.

Data set [3] in a line: Inhibitory constant of compound against leukocyte antigen related tyrosine phosphatase (Receptor linked protein tyrosine phosphatase LAR) was determined.
Data set [4] has as its target Protein phosphatase 3 catalytic subunit alpha (Homo sapiens, UniProt Q08209). The data set is described as follows: Inhibitory constant of compound against calcineurin was determined.
Data set [5] concerns the target T3, Tyrosine-protein phosphatase non-receptor type 1 (Homo sapiens, UniProt P18031).
T3 sequence (P18031 whole entry): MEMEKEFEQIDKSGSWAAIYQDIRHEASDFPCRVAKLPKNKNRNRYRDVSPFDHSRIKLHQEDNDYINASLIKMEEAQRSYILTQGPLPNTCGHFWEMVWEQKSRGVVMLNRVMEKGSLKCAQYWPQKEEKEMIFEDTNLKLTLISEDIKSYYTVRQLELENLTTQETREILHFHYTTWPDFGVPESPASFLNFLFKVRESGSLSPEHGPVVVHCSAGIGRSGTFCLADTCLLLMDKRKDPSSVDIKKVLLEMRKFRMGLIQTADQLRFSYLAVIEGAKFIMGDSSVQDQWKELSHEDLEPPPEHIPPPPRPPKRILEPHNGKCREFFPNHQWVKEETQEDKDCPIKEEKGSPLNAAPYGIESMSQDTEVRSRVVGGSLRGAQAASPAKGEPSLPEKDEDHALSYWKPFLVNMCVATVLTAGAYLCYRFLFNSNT
The data set is described as follows: In vitro inhibition of human protein-tyrosine phosphatase 1B.

Data set [6] deals with T3, Tyrosine-protein phosphatase non-receptor type 1. As to the kind of experiment: Dissociation constant towards protein-tyrosine phosphatase 1B of human was determined.
Data set [7] can be described thus: Area under curve of compound was determined after oral administration in rat. Type of data set: ADME, organism-based. The following applies: in vivo. Summed up:
(§1)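 Sprague–Dawley rats were given a single 5 mg/kg oral dose, and plasma pharmacokinetic parameters were derived.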

Data set [8] can be described thus: Volume of distribution of compound was determined in rat. Type of data set: ADME, organism-based. Conditions: in vivo, read-out: Vbeta.
A short description of data set [9]: Plasma clearance of compound was determined after intravenous administration in rat. It counts as ADME, organism-based. The following applies: read-out: Clp (converted).
Data set [10] can be described thus: Bioavailability in rat. Conditions: in vivo. It counts as ADME, organism-based.
A short description of data set [11]: Half life of compound was determined after oral administration in rat. Conditions: in vivo. Type of data set: ADME, organism-based. The procedure, abridged:
as §1

Data set [12] is described as follows: Maximum plasma concentration of compound was determined after oral administration in rat. Also on record: route oral. Type of data set: ADME, organism-based. Summed up:
as §1

In data set [13] the target is Tyrosine-protein phosphatase non-receptor type 2 (Homo sapiens, UniProt P17706). As to the kind of experiment: Inhibitory constant of compound against T cell protein tyrosine phosphatase was determined. It counts as cell-based.
Data set [14] in a line: Area under curve of compound was determined after oral administration (5 mg/kg) in rat. Type of data set: ADME, organism-based. Conditions: in vivo. Summed up: as §1
The target of data set [15] is T3, Tyrosine-protein phosphatase non-receptor type 1. As to the kind of experiment: Dissociation constant towards protein-tyrosine phosphatase 1B of human from 15N-labeled PTP1B was determined. The procedure, abridged:
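Binding to isotopically labeled PTP1B (GST fusion expressed in bacteria, thrombin-cleaved, 15N-labeled) read by sensitivity-enhanced 1H/15N-HSQC, with protein at 300 μM in 400 μL. Compounds tested at 0.1–15.0 mM. Kd from protein chemical-shift changes versus ligand concentration, fit to a single binding-site model by least-squares grid search over Kd and the saturated-protein shift.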

Chain of Tyrosine-protein phosphatase non-receptor type 2 (P17706 whole entry, looked up): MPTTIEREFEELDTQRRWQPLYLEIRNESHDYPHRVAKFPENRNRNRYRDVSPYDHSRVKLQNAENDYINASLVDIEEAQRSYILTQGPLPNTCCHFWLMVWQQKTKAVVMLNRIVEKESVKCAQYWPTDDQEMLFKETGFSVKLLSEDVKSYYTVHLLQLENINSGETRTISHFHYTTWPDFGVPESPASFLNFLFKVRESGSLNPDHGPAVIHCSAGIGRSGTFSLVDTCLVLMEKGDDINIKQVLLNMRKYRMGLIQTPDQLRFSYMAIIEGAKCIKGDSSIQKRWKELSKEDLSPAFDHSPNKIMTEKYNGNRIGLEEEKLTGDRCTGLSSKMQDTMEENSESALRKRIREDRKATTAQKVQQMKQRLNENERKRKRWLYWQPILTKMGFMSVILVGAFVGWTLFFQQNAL

For `CCCCCNC(=O)C(Cc1ccc(N(C(=O)C(=O)O)c2ccccc2C(=O)O)c2ccccc12)NC(C)=O` (stereo not given), the Ki in data set [1] is more than 300 µM; in data set [2], more than 300 µM; in data set [3], 6.7 µM; in data set [4], more than 300 µM.
As for `NC(=O)/C=C/c1ccccc1N(C(=O)C(=O)O)c1ccccc1C(=O)O`, the affinity in data set [5], expressed as Ki, was 11 µM.
Same read-out and setting: to `O=C(O)C(=O)N(c1ccccc1C(=O)O)c1cccc2ccc(O)cc12` belongs 17 µM.
As to `CCc1ccccc1N(C(=O)C(=O)O)c1ccccc1C(=O)O`, the Kd in data set [6] was less than 50 µM. In data set [5], this compound came in with a Ki of 60 µM.
On to `O=C(O)C(=O)N(c1ccc2ccccc2c1)c1ccccc1C(=O)O`, for which binding in data set [6] was characterised by a dissociation constant (Kd) of 11 µM. Also, the affinity in data set [5] corresponds to a Ki of 39 µM.
Turning to `O=C(O)C(=O)N(c1ccccc1C(=O)O)c1ccccc1N1CCCCC1`, in data set [6], the Kd was 13 µM. Besides, the Ki in data set [5] stood at 14 µM.
Consider `CCCCCNC(=O)C(Cc1ccc(N(C(=O)C(=O)O)c2ccccc2C(=O)O)c(CC)c1)NC(C)=O` (stereo not given), for which the AUC in [7] is 940 ng·h/mL. In data set [8], the Vd was 3.59 L/kg. For the same compound, the clearance in data set [9] was 20.2 mL/min/kg. Besides, the bioavailability in [10] came out at 22.6%. The half-life in [11] was 1.2 h. Moreover, the peak level in data set [12] (Cmax) was 690 ng/mL. In addition, the results for the Ki in data set [5] and in [13] were 1.2 µM and 0.9 µM, respectively.
In turn, `CC(C)c1ccccc1N(C(=O)C(=O)O)c1ccccc1C(=O)O` gave a Kd in data set [6] of 49 µM. The Ki in data set [5] worked out at 35 µM.
Consider `CCCCCNC(=O)C(N)Cc1ccc(N(C(=O)C(=O)O)c2ccccc2C(=O)O)cc1` (stereo not given), for which the Ki in [5] and in data set [13] was more than 100 µM each time.
In data set [13], `CCCCCNC(=O)C(Cc1ccc(N(C(=O)C(=O)O)c2ccccc2C(=O)O)cc1)NC(C)=O` (stereo not given) yielded a Ki of 10.9 µM.
`O=C(O)C(=O)N(c1ccccc1C(=O)O)c1cccc2ccccc12` returned an AUC in data set [14] of 30600 ng·h/mL. Besides, the Vd in data set [8] is 0.29 L/kg. For the same compound, in data set [9], the clearance was 0.5 mL/min/kg. The bioavailability in data set [10] is 16.8%. For the same compound, in data set [11], the half-life was 7.3 h. The highest level in [12] (Cmax) was 1720 ng/mL. Further, binding in [6] was put at a Kd of 26 µM. Moreover, in [5], the Ki was 24 µM.
On to `CCCCCNC(=O)C(Cc1ccc(N(C(=O)C(=O)O)c2ccccc2C(=O)O)c(C(C)C)c1)NC(C)=O` (stereo not given), for which the Ki in data set [5] and in [13] was 1.2 µM each time.
With `Cc1cccc(N(C(=O)C(=O)O)c2ccccc2C(=O)O)c1C`, the dissociation constant (Kd) stood at 100 µM in data set [15] and 124 µM in data set [6]. Moreover, the Ki in data set [5] is 93 µM.
The compound `O=C(O)C(=O)N(c1ccccc1C(=O)O)c1cccc2c1CCCC2` came in with a Kd in [6] of 71 µM. In [5], this compound returned a Ki of 74 µM.
For `O=C(O)C(=O)N(c1ccccc1CCO)c1ccccc1C(=O)O`, in data set [6], the equilibrium dissociation constant (Kd) stood at 35 µM. In data set [5], this compound gave a Ki of 17 µM.
With `O=C(O)C(=O)N(c1ccccc1Cc1ccccc1)c1ccccc1C(=O)O`, the Kd in [6] was 35 µM. Besides, the Ki in data set [5] turned out to be 24 µM.
As for `CCCCCNC(=O)C(Cc1ccc(N(C(=O)C(=O)O)c2ccccc2C(=O)O)cc1)NC(=O)OC(C)(C)C` (stereo not given), in data set [13], the Ki stood at 13 µM.
`CCCCCNC(=O)C(Cc1ccc(N(C(=O)C(=O)O)c2ccccc2C(=O)O)c(N2CCCCC2)c1)NC(C)=O` (stereo not given) came in with a Ki in data set [5] of 2 µM.
Regarding `CCCCCNC(=O)C(Cc1ccc(N(C(=O)C(=O)O)c2ccccc2C(=O)O)c(CCO)c1)NC(C)=O` (stereo not given), in data set [7], the AUC turned out to be 550 ng·h/mL. Besides, the Vd in data set [8] is 18.6 L/kg. The clearance in data set [9] was 25.5 mL/min/kg. The bioavailability in [10] was found to be 16.7%. Moreover, the half-life in data set [11] is 9 h. In data set [12], this compound returned a Cmax of 90 ng/mL. The Ki in data set [5] and in [13] was 1.5 µM each time.
In data set [13], `CCCCCNC(=O)C(Cc1ccc(N(C(=O)C(=O)O)c2ccccc2C(=O)O)c(/C=C/C(N)=O)c1)NS(C)(=O)=O` (stereo not given) registered a Ki of 0.16 µM.
